# Experimental data reported in ChEMBL document CHEMBL1129067, “Dioxabicyclooctanyl naphthalenenitriles as nonredox 5-lipoxygenase inhibitors: structure-activity relationship study directed toward the improvement of metabolic stability” (J Med Chem, 1996).
# Legend:
# Homo sapiens [1] = organism: Homo sapiens; assay: Test inhibition of LTB4 production in human peripheral blood polymorphonuclear leukocytes (HPMN); format: functional
# Procedure, shortened: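 LTB4 generation measured in human peripheral blood polymorphonuclear leukocytes. IC50 values are the mean of at least two independent determinations, though some values come from a single titration.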
# Homo sapiens [2] = organism: Homo sapiens; assay: Compound was tested for the inhibition of LTB4 production in human whole blood (HWB); format: functional
# Procedure, shortened: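 LTB4 generation measured in human whole blood. IC50 values are the mean of at least two independent titrations, though some values come from a single titration. Where more than two IC50 values were determined, the 95% confidence limits were within 90% of the mean.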
# [3] = target: T1, Polyunsaturated fatty acid 5-lipoxygenase (Homo sapiens, UniProt P09917); assay: Potency to inhibit oxidation of arachidonic acid by recombinant human 5-lipoxygenase
# T1 sequence (P09917 whole entry): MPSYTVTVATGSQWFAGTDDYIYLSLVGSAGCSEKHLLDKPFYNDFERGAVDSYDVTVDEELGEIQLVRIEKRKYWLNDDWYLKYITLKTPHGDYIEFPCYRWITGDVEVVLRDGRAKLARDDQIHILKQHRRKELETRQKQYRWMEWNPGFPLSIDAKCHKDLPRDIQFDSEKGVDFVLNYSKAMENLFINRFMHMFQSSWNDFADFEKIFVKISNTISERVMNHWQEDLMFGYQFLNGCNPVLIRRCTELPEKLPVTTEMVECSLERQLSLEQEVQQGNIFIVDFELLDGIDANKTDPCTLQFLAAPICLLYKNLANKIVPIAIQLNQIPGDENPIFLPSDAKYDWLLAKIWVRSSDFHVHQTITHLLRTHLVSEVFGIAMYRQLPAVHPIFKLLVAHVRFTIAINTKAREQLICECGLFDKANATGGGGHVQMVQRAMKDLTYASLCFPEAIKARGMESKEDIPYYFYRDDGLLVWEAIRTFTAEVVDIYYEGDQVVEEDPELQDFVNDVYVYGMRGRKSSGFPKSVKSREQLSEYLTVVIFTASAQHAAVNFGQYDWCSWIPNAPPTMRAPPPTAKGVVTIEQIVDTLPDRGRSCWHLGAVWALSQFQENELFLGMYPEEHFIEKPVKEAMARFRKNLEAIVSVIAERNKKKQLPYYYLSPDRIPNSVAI
IC50 (Homo sapiens [1]; Homo sapiens),"IC50 (Homo sapiens [2]; Homo sapiens, Blood)",IC50 [3],IC50 (Homo sapiens [1]),IC50 (Homo sapiens [2]),Structure (SMILES)
2 nM,130 nM,50 nM,,,O=C(c1cc(-c2ccoc2)c2ccc(OCc3cccc(C4(O)CCOCC4)c3)cc2c1)c1nccs1
27 nM,> 3000 nM,400 nM,,,O=C1OCc2c1cc1cc(OCc3cccc(C4(O)CC5C=CC(C4)O5)c3)ccc1c2-c1ccccc1 (configuration not stated)
17 nM,2900 nM,190 nM,,,CC1(C)COC(c2cc(-c3ccoc3)c3ccc(OCc4cccc(C5(O)CCOCC5)c4)cc3c2)=N1
8 nM,1000 nM,320 nM,,,O=C1OCc2c1cc1cc(OCc3cccc(C4(O)CC5CCC(C4)O5)c3)ccc1c2-c1ccccc1 (configuration not stated)
> 700 nM,> 3000 nM,> 6000 nM,,,OC1(c2cccc(COc3ccc4c(-c5ccccc5)cc(-c5nn[nH]n5)cc4c3)c2)CCOCC1
2 nM,75 nM,50 nM,,,OC1(c2cccc(COc3ccc4c(-c5ccoc5)cc(C5=NCCS5)cc4c3)c2)CCOCC1
> 62 nM,,> 6000 nM,,,OC1(c2cccc(COc3ccc4c(-c5ccoc5)cc(-c5nc6ccccc6s5)cc4c3)c2)CCOCC1
9 nM,,260 nM,,,OCc1cc(-c2ccccc2)c2ccc(OCc3cccc(C4(O)CCOCC4)c3)cc2c1
10 nM,> 1000 nM,760 nM,,,CCc1cc(-c2ccccc2)c2ccc(OCc3cccc(C4(O)CCOCC4)c3)cc2c1
3 nM,900 nM,180 nM,,,CC1CC(O)(c2cccc(COc3ccc4c(-c5ccccc5)c5c(cc4c3)C(=O)OC5)c2)CC(C)O1 (configuration not stated)
> 67 nM,> 10000 nM,3000 nM,,,Cn1nnnc1-c1cc(-c2ccccc2)c2ccc(OCc3cccc(C4(O)CCOCC4)c3)cc2c1
2 nM,90 nM,130 nM,,,CC(=O)c1cc(-c2ccccc2)c2ccc(OCc3cccc(C4(O)CCOCC4)c3)cc2c1
2 nM,100 nM,26 nM,,,O=C1OCc2c1cc1cc(OCc3cccc(C4(O)CCOCC4)c3)ccc1c2-c1ccoc1
3 nM,50 nM,70 nM,,,OC1(c2cccc(COc3ccc4c(-c5ccoc5)cc(C5=NCCO5)cc4c3)c2)CCOCC1
> 70 nM,,> 6000 nM,,,COC(=O)c1cc(Cc2ccccc2)c2ccc(OCc3cccc(C4(O)CCOCC4)c3)cc2c1
4 nM,310 nM,120 nM,,,Cn1nnc(-c2cc(-c3ccccc3)c3ccc(OCc4cccc(C5(O)CCOCC5)c4)cc3c2)n1
6 nM,540 nM,240 nM,,,O=C1OCc2c1cc1cc(OCc3cccc(C4(O)CC5COC(C4)O5)c3)ccc1c2-c1ccccc1 (configuration not stated)
> 700 nM,> 3000 nM,> 6000 nM,,,O=C1OC(O)c2c1cc1cc(OCc3cccc(C4(O)CCOCC4)c3)ccc1c2-c1ccccc1 (configuration not stated)
190 nM,,,,,O=C(O)c1cc(-c2ccccc2)c2ccc(OCc3cccc(C4(O)CCOCC4)c3)cc2c1
35 nM,> 3000 nM,390 nM,,,O=C1CC(O)(c2cccc(COc3ccc4c(-c5ccccc5)c5c(cc4c3)C(=O)OC5)c2)CCO1 (configuration not stated)
2 nM,140 nM,,,,O=C1OCc2c1cc1cc(OCc3cccc(C4(O)CCOCC4)c3)ccc1c2-c1ccccc1
18 nM,1800 nM,360 nM,,,O=C1OCc2c1cc1cc(OCc3cccc(C4(O)CCOCC4)c3)ccc1c2-c1ccccc1F
40 nM,,640 nM,,,OC1(c2cccc(COc3ccc4c(-c5ccccc5)cc(Cn5ccnc5)cc4c3)c2)CCOCC1
28 nM,675 nM,520 nM,,,CC(O)c1cc(-c2ccccc2)c2ccc(OCc3cccc(C4(O)CCOCC4)c3)cc2c1 (configuration not stated)
3 nM,100 nM,120 nM,,,N#Cc1cc(-c2ccccc2)c2ccc(OCc3cccc(C4(O)CCOCC4)c3)cc2c1
41 nM,> 1000 nM,1200 nM,,,COC(C)c1cc(-c2ccccc2)c2ccc(OCc3cccc(C4(O)CCOCC4)c3)cc2c1 (configuration not stated)

IC50 (Homo sapiens [1]; Homo sapiens),"IC50 (Homo sapiens [2]; Homo sapiens, Blood)",IC50 [3],IC50 (Homo sapiens [1]),IC50 (Homo sapiens [2]),Structure (SMILES)
2 nM,120 nM,23 nM,,,COC1CC(O)(c2cccc(COc3ccc4c(-c5ccccc5)c5c(cc4c3)C(=O)OC5)c2)CCO1 (configuration not stated)
2 nM,80 nM,80 nM,,,Cn1nnc(-c2cc(-c3ccoc3)c3ccc(OCc4cccc(C5(O)CCOCC5)c4)cc3c2)n1
1 nM,200 nM,70 nM,,,O=C(c1ccccc1)c1cc(-c2ccoc2)c2ccc(OCc3cccc(C4(O)CCOCC4)c3)cc2c1
89 nM,,6000 nM,,,COc1ccc(-c2c3c(cc4cc(OCc5cccc(C6(O)CCOCC6)c5)ccc24)C(=O)OC3)cc1
150 nM,> 3000 nM,1300 nM,,,CC1OC(=O)c2cc3cc(OCc4cccc(C5(O)CCOCC5)c4)ccc3c(-c3ccccc3)c21 (configuration not stated)
80 nM,> 3000 nM,> 6000 nM,,,CC1(C)OC(=O)c2cc3cc(OCc4cccc(C5(O)CCOCC5)c4)ccc3c(-c3ccccc3)c21
59 nM,,,,,CC(C)(O)c1cc(-c2ccccc2)c2ccc(OCc3cccc(C4(O)CCOCC4)c3)cc2c1
1 nM,660 nM,140 nM,,,OC1(c2cccc(COc3ccc4c(-c5ccoc5)cc(Cc5nccs5)cc4c3)c2)CCOCC1
2 nM,50 nM,27 nM,,,O=C1OCc2c1cc1cc(OCc3cccc(C4(O)CCOCC4)c3)ccc1c2-c1ccsc1
11 nM,1100 nM,380 nM,,,O=C1OCc2c1cc1cc(OCc3cccc(C4(O)CCOCC4)c3)ccc1c2-c1ccccc1Cl
7 nM,370 nM,120 nM,,,O=C(c1cccnc1)c1cc(-c2ccoc2)c2ccc(OCc3cccc(C4(O)CCOCC4)c3)cc2c1
5 nM,450 nM,280 nM,,,O=C1OCc2c1cc1cc(OCc3cccc(C4(O)CCOCC4)c3)ccc1c2-c1ccco1
25 nM,1200 nM,720 nM,,,O=C1OCc2c1cc1cc(OCc3cccc(C4(O)CCOCC4)c3)ccc1c2-c1cccnc1
15 nM,,2200 nM,,,CCCCc1cc(C(=O)OC)cc2cc(OCc3cccc(C4(O)CCOCC4)c3)ccc12
3 nM,100 nM,70 nM,,,COC(=O)c1cc(-c2ccccc2)c2ccc(OCc3cccc(C4(O)CCOCC4)c3)cc2c1
3 nM,410 nM,140 nM,,,O=C1OCc2c1cc1cc(OCc3cccc(C4(O)CCOCC4)c3)ccc1c2-c1ccc(F)cc1
15 nM,1600 nM,810 nM,,,O=C1OCc2c1cc1cc(OCc3cccc(C4(O)CCOC(O)C4)c3)ccc1c2-c1ccccc1 (configuration not stated)
26 nM,> 3000 nM,5500 nM,,,O=C1OCc2c1cc1cc(OCc3cccc(C4(O)CCOCC4)c3)ccc1c2-c1ccc(Cl)cc1
4 nM,260 nM,80 nM,,,COc1cccc(-c2c3c(cc4cc(OCc5cccc(C6(O)CCOCC6)c5)ccc24)C(=O)OC3)c1
4 nM,200 nM,160 nM,,,COCc1cc(-c2ccccc2)c2ccc(OCc3cccc(C4(O)CCOCC4)c3)cc2c1
3 nM,150 nM,190 nM,,,N#Cc1cc(-c2ccoc2)c2ccc(OCc3cccc(C4(O)CC5COC(C4)O5)c3)cc2c1 (configuration not stated)
2 nM,10 nM,30 nM,,,N#Cc1cc(-c2ccoc2)c2ccc(OCc3cccc(C4(O)CCOCC4)c3)cc2c1
,,140 nM,7 nM,,O=C1OCc2c1cc1cc(OCc3cccc(C4(O)CC5COC(C4)O5)c3)ccc1c2-c1ccoc1 (stereo in doubt; 3u)
,,340 nM,21 nM,2100 nM,O=C1OCc2c1cc1cc(OCc3cccc(C4(O)CC5COC(C4)O5)c3)ccc1c2-c1ccoc1 (stereo in doubt; 3v)
10 nM,80 nM,330 nM,,,COC1(c2cc(F)cc(OCc3ccc4c(ccc(=O)n4C)c3)c2)CCOCC1 [ZD-2138]
,2000 nM,,,,CC(c1cc2ccccc2s1)N(O)C(N)=O (configuration not stated) [ZILEUTON]
